Changes are numbered by the printed parent chain. In names and notes the source's numbering stands.
Tests used:
LynD [1] = test: 31P NMR of ATP turnover by LynD; format: biochemical, Lyngbya sp. PCC 8106; details: with and without PatE′
E. coli YcaO = details: absence of substrate, ref [30]; cited from earlier work
LynD Fusion = test: Heterocyclization reaction with LynD fusion, MS; format: biochemical, Lyngbya sp. PCC 8106
Method in brief: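 Enzyme is LynD carrying PatE leader residues 21-38 plus an 11-residue linker at its N-terminus, expressed in E. coli BL21 (DE3) with the His6-tag removed by TEV. Product is read by ESI/MALDI MS or LC-MS […].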

TruD = test: Heterocyclization reaction with TruD, LCMS; format: biochemical; details: ITACITFCAYDG core peptide, no leader, 16 h
LynD [2] = test: Heterocyclization reaction with LynD, MS; format: biochemical, Lyngbya sp. PCC 8106; details: LynD wild type; 100 μM PatE′ or variant, 5 μM enzyme, 150 mM NaCl, 10 mM HEPES pH 7.4, 1 mM TCEP, 5 mM ATP, 5 mM MgCl2, 16 h, 37 °C; ESI or MALDI MS
Method in brief: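 Codon-optimized full-length LynD, with a TEV-cleaved His6-tag, is purified from E. coli BL21 (DE3) by Ni, monoQ and size-exclusion steps. PatE′ (C-terminal His6) comes from inclusion bodies, purified in 8 M urea, then DTT-treated and gel-filtered. 100 μM substrate is reacted with 5 μM enzyme and 5 mM ATP/MgCl2 in HEPES pH 7.4 for 16 h at 37 °C. Heterocycle number is read by ESI or MALDI MS.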

LynD R399E = target: T1, LynD R399E (Lyngbya sp. PCC 8106, R399E); test: ITC
T1 chain: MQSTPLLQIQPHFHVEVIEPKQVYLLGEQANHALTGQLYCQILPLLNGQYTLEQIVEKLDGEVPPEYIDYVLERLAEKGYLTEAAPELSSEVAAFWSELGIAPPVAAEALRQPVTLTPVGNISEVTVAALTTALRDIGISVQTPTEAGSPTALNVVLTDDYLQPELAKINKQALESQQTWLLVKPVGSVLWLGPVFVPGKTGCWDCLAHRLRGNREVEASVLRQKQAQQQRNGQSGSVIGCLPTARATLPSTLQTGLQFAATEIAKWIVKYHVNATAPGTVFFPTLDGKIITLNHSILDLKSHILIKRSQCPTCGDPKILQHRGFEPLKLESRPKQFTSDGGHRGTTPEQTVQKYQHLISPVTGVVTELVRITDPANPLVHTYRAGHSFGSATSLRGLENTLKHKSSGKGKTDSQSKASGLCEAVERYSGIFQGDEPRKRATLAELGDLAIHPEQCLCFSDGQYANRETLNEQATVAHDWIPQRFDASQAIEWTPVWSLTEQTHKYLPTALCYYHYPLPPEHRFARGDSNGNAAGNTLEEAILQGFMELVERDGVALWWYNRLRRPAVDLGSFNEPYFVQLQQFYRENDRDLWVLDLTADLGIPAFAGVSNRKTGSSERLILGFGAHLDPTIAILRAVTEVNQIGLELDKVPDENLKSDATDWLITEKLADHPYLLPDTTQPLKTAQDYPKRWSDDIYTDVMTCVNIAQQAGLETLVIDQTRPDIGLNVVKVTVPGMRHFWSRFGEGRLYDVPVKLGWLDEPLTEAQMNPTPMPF

LynD Y67D = target: T2, LynD Y67D (Lyngbya sp. PCC 8106, Y67D); test: ITC
T2 chain: T1 chain with Y67D, E399R

[3] = target: T3, LynD heterocyclase (cyclodehydratase), full length (Lyngbya sp. PCC 8106); test: ITC
T3 chain: T1 chain with E399R

[4] = target: T3, LynD heterocyclase (cyclodehydratase), …; test: crystal structure

In the case of `Nc1ncnc2c1ncn2[C@@H]1O[C@H](COP(=O)(O)OP(=O)(O)OP(=O)(O)O)[C@@H](O)[C@H]1O` [ATP], the “products of ATP turnover” value (LynD [1]) is listed as “AMP (not ADP), pyrophosphate (PPi) and phosphate” and the ATP hydrolysis products (E. coli YcaO) is listed as “hydrolyzed ATP to AMP and pyrophosphate”.

For ITACITFCAYDG, the “heterocycles formed in leaderless test peptide” value (LynD Fusion; LynDfusion, ITACITFCAYDG core peptide, no leader, 2 h, LCMS) was “predominantly 2 heterocycles after just 2 h” and the “heterocycles formed in leaderless test peptide” value (TruD) was “only 1 heterocycle is formed”.

Molecule “MDKKNILPQQGQPVIRLTAGQLSSQLAELSEEALGDAGLEASKITACITFCAYDGELEHHH HHH [PatE′]” has a No. of heterocycles (LynD Fusion; LynD Fusion, 100 μM PatE′, 5 μM enzyme, pH 7.4, 5 mM ATP, 5 mM MgCl2, 16 h, 37 °C, ESI or MALDI MS) of 2 and a No. of heterocycles (LynD [2]) of 2.

B1: PatE′ (modified PatE precursor peptide with full leader and a single core peptide ITACITFC) (peptide)
chain: MDKKNILPQQGQPVIRLTAGQLSSQLAELSEEALGDAGLEASKITACITFCAYDGELE
For B1, the Kd (LynD R399E) was 10.7 µM, the Kd (LynD Y67D) was 12.9 µM and the Kd [3] was 1.49 µM.

B2: PatE′ C51A (peptide)
chain: B1 chain with C51A
B2: binds [4].

B3: PatE′ E32R (peptide)
chain: B1 chain with E32R
B3 gave a Kd (LynD R399E) of 8.55 µM and a Kd [3] of 18.4 µM.

B4: PatE′ L26R (peptide)
chain: B1 chain with L26R
B4 gave a Kd (LynD Y67D) of 15.2 µM.
